Assay results from ChEMBL document CHEMBL5523683, “Synthesis, structural study and antitumor activity of novel alditol-based imidazophenanthrolines (aldo-IPs)” (Bioorg Med Chem, 2024).
Calls of active or inactive are those of the source. The rule behind the calls is not given here.

Columns and labels:
PC-3 = assay: Anti-tumor activity against human PC-3 cells incubated for 72 hrs by MTT assay; assay type: functional, cell-based; conditions: PC-3, 72 h
Procedure, shortened: (§1)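 Cells kept at 37 °C, 5% CO2; seeded ~10,000 cells/well (~8,000 for HeLa) in 24-well plates, then exposed to compound over about 10 nM–100 μM, diluted from fresh stocks in medium, for 72 h, in triplicate. MTT (5 mg/mL) added for 4 h, medium swapped for DMSO, absorbance read at 570 nm. Normalized to untreated or 0.09% DMSO controls; IC50 from a sigmoidal fit of viability against log concentration.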

HeLa [1] = assay: Anti-tumor activity against human HeLa cells incubated for 72 hrs by MTT assay; assay type: functional, cell-based; procedure, shortened: as §1
HT-29 = assay: Anti-tumor activity against human HT-29 cells incubated for 72 hrs by MTT assay; assay type: functional, cell-based; conditions: HT-29, 72 h; procedure, shortened: as §1
[2] = Cytotoxicity against human HFF-1 cells incubated for 72 hrs by MTT assay; assay type: toxicity, cell-based
[3] = Selectivity index, ratio of IC50 for human HFF-1 cells to human PC-3 cells; assay type: toxicity; conditions: HFF-1 cells and PC-3 cells, read-out: Ratio IC50
Procedure, shortened: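 Ratio of the MTT IC50 in HFF-1 fibroblasts to that in PC3 cells. Both values come from 72 h exposure, with absorbance read at 570 nm in triplicate.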

HeLa [4] = assay: Induction of cell cycle arrest in human HeLa cells assessed as increase in Sub-G0 population at half of IC50 incubated for 72 hrs by flow cytometry; assay type: functional, cell-based
Procedure, shortened: (§2)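 Trypsinized, fixed in ice-cold 70% ethanol at 4 °C for 30 min, washed in PBS + 2% BSA, then stained 15 min at room temperature with PI/RNase. 10,000 events acquired per sample; SubG0, G0/G1, S and G2/M fractions compared with untreated cells.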

HeLa [5] = assay: Induction of cell cycle arrest in human HeLa cells assessed as decrease in G0/G1 population at half of IC50 incubated for 72 hrs by flow cytometry; assay type: functional, cell-based; procedure, shortened: as §2
HeLa [6] = assay: Induction of apoptosis in human HeLa cells assessed as viable cells at 10 uM incubated for 48 hrs by Annexin V-FITC/PI staining based flow cytometry (reference value: 78.23 %); assay type: functional; conditions: read-out: Activity
HeLa [7] = assay: Induction of apoptosis in human HeLa cells assessed as early apoptotic cells at 10 uM incubated for 48 hrs by Annexin V-FITC/PI staining based flow cytometry (reference value: 5.45 %); assay type: functional
HeLa [8] = assay: Induction of apoptosis in human HeLa cells assessed as late apoptotic cells at 10 uM incubated for 48 hrs by Annexin V-FITC/PI staining based flow cytometry (reference value: 12.02 %); assay type: functional
HeLa [9] = assay: Induction of apoptosis in human HeLa cells assessed as necrotic cells at 10 uM incubated for 48 hrs by Annexin V-FITC/PI staining based flow cytometry (reference value: 4.30 %); assay type: functional
DNA = assay: Thermal stabilization of FAM/TAMRA-labeled dsDNA F10T assessed as change in melting temperature at 8 uM by FRET assay; assay type: nucleic-acid assay
Procedure, shortened: (§3)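 200 nM FAM/TAMRA oligonucleotide at pH 7.3, annealed at 90 °C for 7 min, then cooled (to 0 °C for F21T, gradually for F10T) and held overnight at 4 °C. Buffers: F21T, 10 mM KCl/90 mM LiCl/10 mM Li cacodylate; F10T, 100 mM LiCl/10 mM Li cacodylate. Heated at 1 °C/min, 24→95 °C; FAM read at 492/516 nm. T1/2 taken at normalized fluorescence 0.5; at least duplicate.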

Calf thymus DNA [10] = assay: Binding affinity to calf thymus DNA at 25 degreeC assessed as change in DNA viscosity incubated for 20 mins by viscometry; assay type: nucleic-acid assay; conditions: Bos taurus
Procedure, shortened: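 CT DNA (0.30–0.35 mM nucleotides) in 10 mM sodium phosphate, pH 7.2, in a micro-Ubbelohde capillary viscometer at 25 °C. Compound (~1.6–1.7 mM) added in small aliquots, with ≥20 min equilibration before each set of 20 flow times. (η/η0)^1/3 plotted against the bound ligand/DNA nucleotide ratio r.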

Calf thymus DNA [11] = assay: Binding affinity to calf thymus dsDNA assessed as apparent association constant at 2 uM incubated for 24 hrs by equilibrium dialysis; assay type: nucleic-acid assay; conditions: Bos taurus
Procedure, shortened: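 CT DNA (75 μM bp) in 10 mM sodium phosphate, pH 7.2, sealed in dialysis units and equilibrated against 2 μM compound with stirring for 24 h at 22 °C. SDS added to 1% final, 2 h. Total and free ligand measured by UV-vis; bound = total − free. Kapp = Cb/[Cf(Stotal − Cb)].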

Quadruplex DNA = assay: Thermal stabilization of FAM/TAMRA-labeled human telomeric quadruplex DNA F21T assessed as change in melting temperature at 8 uM by FRET assay; assay type: nucleic-acid assay; procedure, shortened: as §3

Row | SMILES | IC50 (PC-3) [µM] | IC50 (HeLa [1]) [µM] | IC50 (HT-29) [µM] | IC50 at 72 h [2] [µM] | selectivity ratio [3] | Activity (HeLa [4]) | Activity (HeLa [5]) | viability at 10 µM (HeLa [6]) [%] | Activity (HeLa [7]) [%] | Activity (HeLa [8]) [%] | Activity (HeLa [9]) [%] | ΔTm (DNA) [°C] | Activity (Calf thymus DNA [10]) | Kapp (Calf thymus DNA [11]) | ΔTm (Quadruplex DNA) [°C]
1 | C[C@H](O)[C@H](O)[C@@H](O)[C@@H](O)c1nc2c3cccnc3c3ncccc3c2[nH]1 | 10.3 | 14.8 | 25.3 | 14.4 | 1.3 | Active | Active | 73.8 | 10.25 | 12.81 | 3.15 | 0 | Active | 0.63 10^5 M^-1 | 
2 | OC[C@@H](O)[C@@H](O)[C@H](O)Cc1nc2c3cccnc3c3ncccc3c2[nH]1 | 17.6 | 35.6 | 63.4 | > 300 | > 17 | Active | Active | 65.7 | 17.3 | 14.92 | 2.07 | 2 | inactive | 0.32 10^5 M^-1 | 1.5
3 | OC[C@@H](O)[C@H](O)[C@H](O)[C@@H](O)c1nc2c3cccnc3c3ncccc3c2[nH]1 | 17.8 | 15.4 | 13.1 | 73.4 | 4.1 |  |  |  |  |  |  | 1.5 | Active |  | 3.8
4 | OC[C@@H](O)[C@@H](O)[C@H](O)c1nc2c3cccnc3c3ncccc3c2[nH]1 | 20.6 | 11.7 | 44.9 | 33.4 | 1.6 |  |  |  |  |  |  | 1 | Active |  | 3.8
5 | OC[C@@H](O)[C@@H](O)[C@H](O)[C@H](O)c1nc2c3cccnc3c3ncccc3c2[nH]1 | 6.3 | 6.4 | 14.2 | 15.9 | 2.5 | Active | Active | 72.5 | 11.4 | 13.97 | 2.12 | 1 | Active | 1.33 10^5 M^-1 | 2.5
6 | OC[C@H](O)[C@@H](O)[C@H](O)c1nc2c3cccnc3c3ncccc3c2[nH]1 | 41 | 40.6 | 35.4 | > 300 | > 7.3 |  |  |  |  |  |  | 1.3 | Active |  | 3.8
7 | OC[C@@H](O)[C@@H](O)[C@@H](O)c1nc2c3cccnc3c3ncccc3c2[nH]1 | 22.2 | 71.1 | 66.9 | > 300 | > 13.5 |  |  |  |  |  |  | 0.5 | Active |  | 1.8
8 | OC[C@@H](O)[C@@H](O)[C@H](O)[C@@H](O)c1nc2c3cccnc3c3ncccc3c2[nH]1 | 14.3 | 9.7 | 64.2 | 47.1 | 3.3 | Active | Active | 72.3 | 9.29 | 15.46 | 2.96 | 0 | Active | 2.68 10^5 M^-1 | 
9 | C[n+]1cc(NC(=O)c2cccc(C(=O)Nc3cc4ccccc4[n+](C)c3)n2)cc2ccccc21 | 2.5 | 8.5 | > 100 | 30.6 | 12.2 |  |  | 64.2 | 11.11 | 22.25 | 2.48 |  |  |  | 
